# Most compounds without a hit are left out; they make up all but 1.3% or so of the library.
# HCV core dimer = HCV core protein dimerization inhibition | TR-FRET GST/Flag-core106 dimerization, 1536-well | inhibition, % at 5 µM | 0.33% of 300,000 active | AID 1899;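 active means inhibition above the mean of all tested compounds plus 3 SD, set per screening campaign, cut at about 45% in these data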
#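 assay system = GST-tagged and Flag-tagged HCV core protein residues 1-106 | controls = unlabelled core106 and no-GST-core106 wells | incubation = compound-protein-antibody incubation 4 h at 22.5 °C | probe or stimulus = Eu donor and XL665 acceptor anti-tag antibodies | read-out = % inhibition based on acceptor/donor emission ratio | signal = TR-FRET 671 and 617 nm emission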
# HCV NS3 hel inh = HCV NS3 helicase inhibition; NS3 helicase DNA unwinding, Cy5 molecular beacon fluorescence; inhibition, % at 10.9 µM; 0.56% of 290,000 active;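 active means inhibition above the mean of all tested compounds plus 3 SD, set per campaign, cut at about 35% in these data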
#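 Test system: hepatitis C virus NS3 helicase domain fragment enzyme. Also added: annealed dual-labelled DNA beacon duplex, ATP-started. Timing: 60 min unwinding reaction at 25 °C after ATP addition. Technique: Cy5 fluorescence. Measure: % inhibition of unwinding.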
# Hep lipid drop = modulators of hepatic lipid droplet formation | AML12 mouse hepatocytes, oleate lipid droplets, BODIPY imaging | inhibition, % at 6.5 µM | 0.4% of 240,000 active;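 active means lipid droplet intensity inhibited by at least 50%, with more than 500 cells counted; inconclusive means wells with under 300 cells, treated as cytotoxic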
#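 Material – mouse AML12 hepatocyte cell line, fixed after treatment · Compound dosing – one dose, 6.5 µM compound · Times – compound with oleate, overnight · Measured by – Image-based BODIPY and DAPI two-channel analysis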
# TbMetRS inhib = Trypanosoma brucei MetRS inhibition. purified T. brucei MetRS, ATP depletion, Kinase-Glo luminescence. inhibition, % at 11.9 µM. 0.4% of 360,000 active. AID 624268;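 active means inhibition above a per-plate cutoff of the control wells' mean inhibition plus 3 SD, cut at about 5.5% in these data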
#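 Material – parasite MetRS enzyme · Medium – HEPES-MgCl2-KCl buffer plus DTT, spermine, BSA, pyrophosphatase · Reagent – ATP, methionine and E. coli bulk tRNA substrates · Times – 15 min enzyme-compound preincubation, 2 h reaction, 10 min detection, 25 °C · Measured by – luminescence of leftover ATP · Evaluation – percent inhibition relative to median high and low control wells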
# Numbers stand for hits; - = inactive; ? = inconclusive; . = no result shown.
SMILES,HCV core dimer,HCV NS3 hel inh,Hep lipid drop,TbMetRS inhib
O=S1(=O)CC(N2CCCCC2)CN1Cc1cn(Cc2cccc(C(F)(F)F)c2)nn1 (stereo not drawn),.,.,.,-
COc1ccc(/C=C2\CN(Cc3ccccc3)C/C(=C\c3ccc(OC)cc3OC)C2=O)c(OC)c1,49,-,.,-
COc1ccc(C(C(=O)NC2CCCC2)n2c(C3CCN(C(C)=O)CC3)nc3ccccc32)cc1 (stereo not drawn),.,.,.,-
COc1ccc(NC(=O)CN2C(=O)c3ccccc3S2(=O)=O)cc1S(=O)(=O)N1CCOCC1,.,.,.,-
CCOC(=O)[C@]12CCCC=C1N(Cc1ccccc1)C(=O)[C@H](CC(=O)N1CCN(C(=O)c3ccco3)CC1)C2,.,.,.,-
Cc1cc(=O)n2nc(N3CCCC(C(=O)NCc4ccccc4C)C3)sc2n1 (stereo not drawn),-,-,-,-
Cc1ccc2c(c1)c(=O)c1c3n2CCN(C(=O)CCl)C3CC1 (stereo not drawn),47,-,-,-
Cc1ccc(Cn2c(SCC(=O)Nc3cc(C)on3)nc3ccccc3c2=O)cc1,62,-,-,-
O=C(c1cccnc1Cl)N1CCOCC1,-,-,-,-
C[C@@H]1CN([C@@H](C)CO)C(=O)CCCn2cc(nn2)CO[C@H]1CN(C)C(=O)c1cc(-c2ccccc2)on1,.,.,.,-
Cc1ccc(C)c(N2CCN(C(=O)c3ccc(NC4=NC5CS(=O)(=O)CC5S4)cc3)CC2)c1 (stereo not drawn),-,-,-,-
Cc1nc(-c2ccc3c(c2)CCC(=O)N3)cs1,-,-,-,-
O=C(/C=C/c1ccc(O)c(O)c1)NC(=O)c1ccccc1O,-,-,-,-
COc1ccc2c(c1)c(CC(=O)NCc1cc([N+](=O)[O-])ccc1O)c(C)n2C(=O)c1ccc(Cl)cc1,-,-,-,-
C/C(=N\Nc1ccc(F)cc1F)c1ccc(F)cc1,54,-,.,.
c1ccc2c(c1)[nH]c1c(NCC3CCCO3)ncnc12 (stereo not drawn),-,-,.,54
CCN(CC)c1ccc2cc(C(N)=O)c(=N)oc2c1,-,-,-,-
O=C(CN1C(=O)/C(=C\C=C\c2ccccc2)SC1=S)Nc1ccc(F)cc1,-,-,-,-
O=C(c1ccc(-c2nnc(Nc3ccccc3)c3ccccc23)cc1)N1C[C@H]2C[C@H](C1)c1cccc(=O)n1C2,60,-,.,-
Cc1ccc(-c2cc(C(=O)N3CCOCC3)c3ccccc3n2)o1,.,.,.,-
Nc1ccc(Oc2ccc(N)c([N+](=O)[O-])c2)cc1[N+](=O)[O-],.,.,.,-
CO/N=C(\c1nonc1N)N1CCN(c2ccc([N+](=O)[O-])cc2Cl)CC1,-,-,.,7.0
CCCNC(=O)Cn1c(=O)/c(=C\c2ccc(-c3cccc([N+](=O)[O-])c3)o2)s/c1=C\C(=O)C(C)(C)C,57,-,-,-
C=C(NC(=O)C(=C)NC(=O)c1csc(C2=NC3c4csc(n4)C4NC(=O)c5csc(n5)C([C@@](C)(O)C(C)O)NC(=O)C5CSC(=N5)/C(=C\C)NC(=O)C(C(C)O)NC(=O)c5csc(n5)[C@]3(CC2)NC(=O)C(C)NC(=O)C(=C)NC(=O)C(C)NC(=O)C(C(C)CC)NC2C=Cc3c(C(C)O)cc(nc3C2O)C(=O)OC4C)n1)C(N)=O (stereo partly drawn),70,.,.,.
CCOc1ccc(NC(=O)c2ccc3c(c2)S(=O)(=O)N=C2CCCCCN23)cc1,.,.,.,-
SMILES,HCV core dimer,HCV NS3 hel inh,Hep lipid drop,TbMetRS inhib
O=C(Nc1ccc2c(c1)OCO2)c1cccc2c1C(=O)N(Cc1cccnc1)C2,54,-,-,-
Cc1nc2ccccc2nc1OCc1ccccc1,-,-,-,-
CCOC(=O)c1c(CC(C)C)csc1NC(C)=O,-,-,-,-
COc1ccc(/C=C(/CC(=O)Nc2ccccc2)c2nc3ccccc3s2)cc1,58,-,-,-
CCCCC1=CC2=C(c3ccco3)C(=O)C(C)(OC(=O)c3ccc(OC)cc3)C(=O)C2=CN1Cc1ccc2c(c1)OCO2 (stereo not drawn),55.1,.,-,-
O=C(O)CSc1cc(C(=O)c2ccccc2O)cn2c(=O)c3c(-c4ccccc4)csc3nc12,55,-,-,-
Cc1ccc(C(=O)CSc2cc(C)[nH]c(=O)n2)cc1,64,-,-,-
O=C(COC(=O)c1ccccc1Oc1ccccc1)NCc1ccco1,74,-,.,-
CN(C)N1C(=O)/C(=C/c2ccco2)SC1=Nc1ccccc1,-,.,.,-
CCc1ccc(NC(=O)C(C)OC(=O)c2ccc(NS(=O)(=O)c3ccc(C)c([N+](=O)[O-])c3)cc2)cc1 (stereo not drawn),-,-,-,-
O=C(/C=C/c1ccc(Br)cc1)NC1CCCCCC1,102,-,.,-
O=C(Nc1ccccc1O)c1cccc(S(=O)(=O)Nc2ccccc2O)c1,-,.,.,6.3
COc1ccc(CNC(=O)CCCCCn2c(SCC#N)nc3cc4c(cc3c2=O)OCO4)cc1,-,-,56.3,-
CCCC1=NN2C(=N)/C(=C\c3ccc(SCc4ccco4)o3)C(=O)N=C2S1,71,-,-,-
c1nc(NCC2CCCO2)c2[nH]cnc2n1 (stereo not drawn),-,-,.,-
CCOC(=O)[C@]12CCCC=C1N(Cc1cccc3ccccc13)C(=O)[C@H](CC(=O)NCc1ccc(OC)c(OC)c1)C2,.,.,.,-
O=C(N/N=C/C=C\c1ccccc1[N+](=O)[O-])c1cccs1,-,-,-,-
O=C(COC(=O)c1ccccc1Nc1cccc(C(F)(F)F)c1)NCc1ccco1,64,-,.,-
COC(=O)c1ccc(COc2ccc(/C=N/Nc3cccc(C(=O)O)c3)cc2)cc1,-,-,-,-
O=C(NCc1ccco1)c1cccc(-c2cncc3nccn23)c1,.,.,.,-
Cc1cc(C)c2c(c1)[C@@H]1C=CC[C@@H]1[C@H](c1ccc(S(=O)(=O)N3CCOCC3)cc1)N2,84,-,-,-
Cc1ccc(S(=O)(=O)Nc2ccccc2NS(=O)(=O)c2ccc(C)cc2)cc1,.,.,.,-
COC(=O)c1c(C)oc2ccc(N(C(=O)c3ccncc3)S(=O)(=O)c3ccc4ccccc4c3)cc12,-,-,-,-
COc1ccc(S(=O)(=O)N2C[C@@H](O)COC[C@@H]3O[C@H](CC(=O)NCCCN4CCOCC4)CC[C@H]32)cc1,.,.,.,-
CC(C)Cn1c(N)c(C(=O)COC(=O)c2cc(-c3ccco3)nc3ccccc23)c(=O)n(C)c1=O,54,-,-,-
Cc1ccc(S(=O)(=O)Nn2c(C)ccc2C)cc1,67.2,-,-,-
N#CC1=C(N)OC2=C(CC/C2=C\c2ccccc2)C1c1ccccc1 (stereo not drawn),55,-,.,-
